In ChEMBL document CHEMBL3877264, “Quinolidene-rhodanine conjugates: Facile synthesis and biological evaluation” (Eur J Med Chem, 2017):
Values after ≈ are worked out from the molar mass of the structure shown.

Key:
[1] = tested on: Mycobacterium tuberculosis; assay: Growth inhibition of Mycobacterium tuberculosis H37Ra ATCC 25177 at dormant stage at 0.78 ug/ml measured after 12 days by XTT dye based two fold dilution method relative to control; type: functional; settings: H37Ra ATCC 25177, 288 h, read-out: GI
In short: (§1)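 MTB H37Ra was grown in Dubos medium, then exposed in Mycobacterium pheli minimal medium (pH 6.6) to compounds dissolved in DMSO. The assay ended on day 8 (active) or day 12 (dormant). Viable cells were measured by XTT reduction menadione assay at 470 nm, blank-corrected, relative to vehicle control. Triplicates were expressed as mean ± SD. MIC came from dose-response curves.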

[2] = Selectivity index, ratio of GI50 for human PANC1 cells to MIC for Mycobacterium tuberculosis H37Ra ATCC 25177 at dormant stage; type: toxicity, cell-based, PANC-1; settings: read-out: Selectivity Index
In short: (§2)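 SI is the cell-line GI50 divided by the dormant-stage mycobacterial MIC. […] THP-1 macrophages were PMA-differentiated for 24 h.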

[3] = tested on: Mycobacterium tuberculosis; assay: Growth inhibition of Mycobacterium bovis BCG ATCC 35743 at dormant stage at 6.25 ug/ml measured after 12 days by nitrate reductase dye based two fold dilution method relative to control; type: functional; settings: BCG str. ATCC 35743, 288 h, read-out: GI
In short: (§3)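 M. bovis BCG was grown in Dubos medium and assayed in Mycobacterium pheli minimal medium (pH 6.6), with compounds from DMSO stocks. Incubation lasted 8 days for active and 12 days for dormant cultures. Viability was read by nitrate reductase at 540 nm against cell-free blanks, with vehicle set as 100% growth. Primary screen was at 30, 10 and 3 µg/ml, in triplicate, mean ± SD. MIC was taken from dose-response curves.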

[4] = tested on: Mycobacterium tuberculosis; assay: Growth inhibition of Mycobacterium tuberculosis H37Ra ATCC 25177 at active stage at 25 ug/ml measured after 8 days by XTT dye based two fold dilution method relative to control; type: functional; settings: H37Ra ATCC 25177, 192 h, read-out: GI; in short: as §1
[5] = tested on: Mycobacterium tuberculosis; assay: Growth inhibition of Mycobacterium tuberculosis H37Ra ATCC 25177 at active stage at 12.5 ug/ml measured after 8 days by XTT dye based two fold dilution method relative to control; type: functional; settings: H37Ra ATCC 25177, 192 h, read-out: GI
[6] = Selectivity index, ratio of GI50 for […]-differentiated human THP1 cells to MIC for Mycobacterium tuberculosis H37Ra ATCC 25177 at dormant stage; type: toxicity, cell-based, THP-1; settings: read-out: Selectivity Index; in short: as §2
[7] = tested on: Mycobacterium tuberculosis; assay: Growth inhibition of Mycobacterium bovis BCG ATCC 35743 at active stage at 50 ug/ml measured after 8 days by nitrate reductase dye based two fold dilution method relative to control; type: functional; settings: BCG str. ATCC 35743, 192 h, read-out: GI
[8] = tested on: Mycobacterium tuberculosis; assay: Growth inhibition of Mycobacterium bovis BCG ATCC 35743 at active stage at 1.56 ug/ml measured after 8 days by nitrate reductase dye based two fold dilution method relative to control; type: functional; settings: BCG str. ATCC 35743, 192 h, read-out: GI; in short: as §3
[9] = Selectivity index, ratio of GI50 for HUVEC to MIC for Mycobacterium tuberculosis H37Ra ATCC 25177 at dormant stage
Escherichia coli [10] = assay: Growth inhibition of Escherichia coli NCIM 2688 at 3 ug/ml measured after 8 hrs relative to control; type: functional; settings: NCIM 2688, 8 h, read-out: GI
In short: (§4)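 Bacteria grown in LB at 37 °C and 180 rpm to OD 1. Compounds added to wells, then 0.1% inoculum of 1 OD culture (620 nm). Growth read as OD at 620 nm after 8 h for gram-negative and after 12 h for gram-positive strains.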

[11] = tested on: Mycobacterium tuberculosis; assay: Growth inhibition of Mycobacterium tuberculosis H37Ra ATCC 25177 at dormant stage at 100 ug/ml measured after 12 days by XTT dye based two fold dilution method relative to control; type: functional; settings: H37Ra ATCC 25177, 288 h, read-out: GI; in short: as §1
[12] = Cytotoxicity against human THP1 cells measured after 48 hrs by MTT assay; type: toxicity, cell-based, THP-1
In short: (§5)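 MTT assay with 48 h compound exposure. THP-1 macrophages made by 24 h PMA treatment. Each concentration tested in triplicate in one experiment. % cytotoxicity = (control−test)/(control−blank)×100, with control = cells + DMSO and blank = medium without cells. IC50 from % survival versus concentration plots.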

[13] = Selectivity index, ratio of GI50 for human HeLa cells to MIC for Mycobacterium tuberculosis H37Ra ATCC 25177 at dormant stage; type: toxicity, cell-based; settings: read-out: Selectivity Index; in short: as §2
[14] = tested on: Mycobacterium tuberculosis; assay: Growth inhibition of Mycobacterium bovis BCG ATCC 35743 at dormant stage at 100 ug/ml measured after 12 days by nitrate reductase dye based two fold dilution method relative to control; type: functional; settings: BCG str. ATCC 35743, 288 h, read-out: GI; in short: as §3
[15] = tested on: Mycobacterium tuberculosis; assay: Growth inhibition of Mycobacterium bovis BCG ATCC 35743 at active stage at 3.13 ug/ml measured after 8 days by nitrate reductase dye based two fold dilution method relative to control; type: functional; settings: BCG str. ATCC 35743, 192 h, read-out: GI; in short: as §3
Escherichia coli [16] = assay: Antibacterial activity against Escherichia coli NCIM 2688 measured after 8 hrs; type: functional; settings: NCIM 2688, 8 h; in short: as §4
Pseudomonas fluorescens = assay: Growth inhibition of Pseudomonas fluorescens NCIM 2036 at 10 ug/ml measured after 8 hrs relative to control; type: functional; settings: NCIM 2036, 8 h, read-out: GI; in short: as §4
[17] = Antifungal activity against Cryptococcus neoformans NCIM 576 by standard agar method; type: functional
In short: (§6)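 MICs determined by standard agar method; DMSO as solvent control.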

[18] = tested on: Mycobacterium tuberculosis; assay: Growth inhibition of Mycobacterium tuberculosis H37Ra ATCC 25177 at active stage at 6.25 ug/ml measured after 8 days by XTT dye based two fold dilution method relative to control; type: functional; settings: H37Ra ATCC 25177, 192 h, read-out: GI; in short: as §1
Aspergillus flavus = assay: Antifungal activity against Aspergillus flavus NCIM 539 by standard agar method; type: functional; in short: as §6
[19] = tested on: Mycobacterium tuberculosis; assay: Growth inhibition of Mycobacterium bovis BCG ATCC 35743 at dormant stage measured after 12 days by nitrate reductase dye based two fold dilution method; type: functional; settings: BCG str. ATCC 35743, 288 h; in short: as §3
[20] = Antifungal activity against Fusarium oxysporum NCIM 1332 by standard agar method; type: functional; in short: as §6
Staphylococcus aureus = assay: Antibacterial activity against of Staphylococcus aureus NCIM 2010 measured after 12 hrs; type: functional; settings: NCIM 2010, 12 h; in short: as §4
[21] = tested on: Mycobacterium tuberculosis; assay: Growth inhibition of Mycobacterium tuberculosis H37Ra ATCC 25177 at active stage at 100 ug/ml measured after 8 days by XTT dye based two fold dilution method relative to control; type: functional; settings: H37Ra ATCC 25177, 192 h, read-out: GI; in short: as §1
[22] = Cytotoxicity against human THP1 cells assessed as growth inhibition at 100 ug/ml measured after 48 hrs by MTT assay relative to control; type: toxicity, cell-based, THP-1; settings: read-out: GI; in short: as §5
[23] = Cytotoxicity against human HeLa cells measured after 48 hrs by MTT assay; type: toxicity, cell-based
[24] = tested on: Mycobacterium tuberculosis; assay: Growth inhibition of Mycobacterium bovis BCG ATCC 35743 at dormant stage at 3 ug/ml measured after 12 days by nitrate reductase dye based two fold dilution method relative to control; type: functional; settings: BCG str. ATCC 35743, 288 h, read-out: GI; in short: as §3
Aspergillus niger = assay: Antifungal activity against Aspergillus niger NCIM 1196 by standard agar method; type: functional; in short: as §6
[25] = tested on: Mycobacterium tuberculosis; assay: Growth inhibition of Mycobacterium bovis BCG ATCC 35743 at dormant stage at 10 ug/ml measured after 12 days by nitrate reductase dye based two fold dilution method relative to control; type: functional; settings: BCG str. ATCC 35743, 288 h, read-out: GI; in short: as §3
[26] = tested on: Mycobacterium tuberculosis; assay: Growth inhibition of Mycobacterium bovis BCG ATCC 35743 at dormant stage at 30 ug/ml measured after 12 days by nitrate reductase dye based two fold dilution method relative to control; type: functional; settings: BCG str. ATCC 35743, 288 h, read-out: GI; in short: as §3

Row | Structure (SMILES) | inhibition of growth at 0.78 µg/mL [1] [%] | selectivity ratio [2] | inhibition of growth at 6.25 µg/mL [3] [%] | inhibition of growth at 25 µg/mL [4] [%] | inhibition of growth at 12.5 µg/mL [5] [%] | selectivity ratio [6] | inhibition of growth at 50 µg/mL [7] [%] | inhibition of growth at 1.56 µg/mL [8] [%] | Selectivity Index [9] | inhibition of growth at 3 µg/mL (Escherichia coli [10]) [%] | inhibition of growth at 100 µg/mL [11] [%] | GI50 at 48 h [12] [µg/mL] | selectivity ratio [13] | inhibition of growth at 100 µg/mL [14] [%] | inhibition of growth at 3.13 µg/mL [15] [%] | MIC (Escherichia coli [16]) [µg/mL] | inhibition of growth at 10 µg/mL (Pseudomonas fluorescens) [%] | MIC [17] [µg/mL] | inhibition of growth at 6.25 µg/mL [18] [%] | MIC (Aspergillus flavus) [µg/mL] | other results
1 | CCOc1ccc2nc(Cl)c(/C=C3\SC(=S)NC3=O)cc2c1 | -39.5 | 28.6 | 101 | 106 | 101 | 28.6 | 98.1 | 93.4 | 28.6 | 64.7 | 105 | > 100 | 28.6 | 99.5 | 99.4 | > 30 | 41 | 50 (≈ 143 µM) | 104 | 50 (≈ 143 µM) | IC50 [19]: 1.1 µg/mL (≈ 3.14 µM); IC90 [19]: 1.9 µg/mL (≈ 5.42 µM); MIC [20]: 150 µg/mL (≈ 428 µM); MIC (Staphylococcus aureus): > 30 µg/mL; inhibition of growth at 100 µg/mL [21]: 111%; inhibition at 48 h, 100 ug/ml [22]: 28.6%; GI50 at 48 h [23]: > 100 µg/mL; inhibition of growth at 3 µg/mL [24]: 91%; MIC (Aspergillus niger): 25 µg/mL (≈ 71.3 µM); inhibition of growth at 10 µg/mL [25]: 93.5%; inhibition of growth at 30 µg/mL [26]: 94.5%
2 | Cc1cccc2cc(/C=C3\SC(=S)NC3=O)c(Cl)nc12 | -16.1 | 7.8 | 62.9 | 105 | 76.3 | 7.8 | 98.4 | -33.4 | 7.8 | 26.2 | 104 | > 100 | 7.8 | 95 | -17.7 | > 30 | 22.9 | 100 (≈ 312 µM) | 48.4 | 100 (≈ 312 µM) | IC50 [19]: 5.1 µg/mL (≈ 15.9 µM); IC90 [19]: 9.5 µg/mL (≈ 29.6 µM); MIC [20]: 200 µg/mL (≈ 623 µM); MIC (Staphylococcus aureus): > 30 µg/mL; inhibition of growth at 100 µg/mL [21]: 113%; inhibition at 48 h, 100 ug/ml [22]: 13.2%; GI50 at 48 h [23]: > 100 µg/mL; inhibition of growth at 3 µg/mL [24]: -6.23%; MIC (Aspergillus niger): 150 µg/mL (≈ 468 µM); inhibition of growth at 10 µg/mL [25]: -5.12%; inhibition of growth at 30 µg/mL [26]: 60.5%
